Reference: ChEMBL document CHEMBL1146211, “Conformationally constrained analogues of diacylglycerol (DAG). 28. DAG-dioxolanones reveal a new additional interaction site in the C1b domain of PKC delta” (J Med Chem, 2007)
The source made the active and inactive calls. No cut-off for these calls is given here.

How the values were obtained:
[1] = molecular target: Protein kinase C alpha type (Mus musculus, UniProt P20444); assay: Displacement of [3H]PDBu from mouse recombinant PKCalpha expressed in Escherichia coli
Method in brief: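 Recombinant full-length mouse PKCα, partially purified, is tested for competitive displacement of [3H]PDBu with phosphatidylserine (100 µg/mL), 4 mg/mL bovine IgG and 50 mM Tris-HCl pH 7.4. Incubation is 37 °C for 5 min, followed by polyethylene glycol precipitation on ice and scintillation counting of bound and free label. Ki is calculated by the lab's standard method, averaged over three independent experiments.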

[2] = molecular target: T1, Protein kinase C delta type (Mus musculus, UniProt P28867); assay: Displacement of [3H]PDBu from mouse wild type C1b domain of PKCdelta expressed in Escherichia coli
Method in brief: (§1)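 Competitive displacement of [3H]PDBu from GST-tagged C1 domains of PKCδ (expressed in E. coli, IPTG-induced, spin-purified, stored in 30% glycerol at -70 °C). 18 °C for 10 min, PEG precipitation on ice, scintillation counting of pellet and supernatant. Ki from the lab's standard method. Three independent experiments.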

[3] = molecular target: Protein kinase C delta type (Mus musculus, UniProt P28867, Q257E); assay: Displacement of [3H]PDBu from mouse PKCdelta C1b Q27E mutant expressed in Escherichia coli; method in brief: as §1
[4] = molecular target: Protein kinase C delta type (Mus musculus) (UniProt P28867); assay: Ratio of Ki for mouse PKCdelta C1b Q27E mutant to Ki for mouse wild type C1b domain of PKCdelta
[5] = molecular target: T1, Protein kinase C delta type; assay: Binding affinity to mouse PKC delta C1a Q27E mutant expressed in Escherichia coli; method in brief: as §1
[6] = molecular target: T1, Protein kinase C delta type; assay: Binding affinity to mouse wild-type PKCdelta C1a expressed in Escherichia coli; method in brief: as §1
[7] = molecular target: Protein kinase C delta type (Mus musculus) (UniProt P28867); assay: Effect on membrane translocation of wildype full length PKCdelta-GFP in CHOK1 cells at 20 uM within 5 mins; assay type: functional, cell-based; settings: CHO-K1
Method in brief: (§2)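 CHO-K1 cells grown at 37 °C, 5% CO2 in F-12 with 10% FBS and penicillin/streptomycin, transfected with GFP-fused PKCδ (wild type or Q257E); imaged 24 h later. Live confocal time series (488 nm excitation, 522/32 emission) in a perfusion chamber at 37 °C after ligand addition (test compound 20 µM; PMA 1 µM). Plasma- and internal-membrane GFP redistribution assessed visually.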

[8] = molecular target: Protein kinase C delta type (Mus musculus) (UniProt P28867); assay: Effect on membrane translocation of PKCdelta-GFP Q257E mutant in CHOK1 cells at 20 uM after 1 hr; assay type: functional, cell-based; settings: CHO-K1; method in brief: as §2

Protein kinase C delta type (Mus musculus), sequence (P28867 whole entry, looked up, the tested form may be a part): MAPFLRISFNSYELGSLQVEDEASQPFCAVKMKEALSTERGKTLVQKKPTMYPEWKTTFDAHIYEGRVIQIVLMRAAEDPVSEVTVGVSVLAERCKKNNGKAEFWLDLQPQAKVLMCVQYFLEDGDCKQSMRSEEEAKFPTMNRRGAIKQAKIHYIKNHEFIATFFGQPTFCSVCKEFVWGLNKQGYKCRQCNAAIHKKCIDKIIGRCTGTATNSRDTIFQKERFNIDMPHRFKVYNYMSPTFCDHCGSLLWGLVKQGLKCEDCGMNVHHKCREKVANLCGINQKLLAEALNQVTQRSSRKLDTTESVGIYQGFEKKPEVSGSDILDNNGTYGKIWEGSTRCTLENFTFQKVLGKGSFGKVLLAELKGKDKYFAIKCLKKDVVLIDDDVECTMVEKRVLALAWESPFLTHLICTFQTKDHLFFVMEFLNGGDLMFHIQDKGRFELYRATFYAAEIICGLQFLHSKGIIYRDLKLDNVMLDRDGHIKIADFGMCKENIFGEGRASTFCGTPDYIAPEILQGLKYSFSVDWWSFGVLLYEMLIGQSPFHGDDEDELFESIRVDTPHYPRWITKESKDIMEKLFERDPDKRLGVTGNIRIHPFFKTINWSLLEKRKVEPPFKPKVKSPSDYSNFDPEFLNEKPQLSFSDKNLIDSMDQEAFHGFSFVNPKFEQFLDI
T1 sequence (P28867 whole entry, the tested form may be a part): as the sequence (P28867 whole entry, looked up, the tested form may be a part) above
Protein kinase C delta type (Mus musculus, UniProt P28867, Q257E), sequence (P28867 whole entry Q257E, the tested form may be a part): as the sequence (P28867 whole entry, looked up, the tested form may be a part) above, with Q257E counted along it

| Structure (SMILES) | Ki [1] [nM] | Ki [2] [nM] | Ki [3] [nM] | Ratio Ki [4] | Ki [5] [nM] | Ki [6] [nM] | Activity [7] | Activity [8] | Kd [5] [nM] | Kd [6] [nM] |
| --- | --- | --- | --- | --- | --- | --- | --- | --- | --- | --- |
| CC(C)CC(=O)OCC1(CO)C/C(=C/CC(CC(C)C)CC(C)C)C(=O)O1 (centres undefined) | 3.49 | 0.96 | 53 | 55 |  |  |  |  |  |  |
| CC(C)C/C=C1/CC(CO)(COC(=O)CC(CC(C)C)CC(C)C)OC1=O (centres undefined) | 3.07 | 2.13 | 73.7 | 35 |  |  |  |  |  |  |
| CC(C)CC(C/C=C1/CC(CO)(COC(=O)C(C)(C)C)OC1=O)CC(C)C (centres undefined) | 2.9 | 1.15 | 44.8 | 39 | 476 | 1.21 |  |  |  |  |
| CC(C)CC(C/C=C1/OC(CO)(COC(=O)C(C)(C)C)OC1=O)CC(C)C (centres undefined) |  | 0.82 | 2510 | 3070 | 1570 | 4.31 | Active | inactive |  |  |
| CC(C)C/C=C1/OC(CO)(COC(=O)CC(CC(C)C)CC(C)C)OC1=O (centres undefined) |  | 0.9 | 1720 | 1910 |  |  |  |  |  |  |
| CC(C)CC=C1OC(CO)(COC(=O)CC(CC(C)C)CC(C)C)OC1=O (centres undefined) | 5.78 |  |  |  |  |  |  |  |  |  |
| CCCC(=O)O[C@@H]1[C@@H](C)[C@@]2(O)[C@@H](C=C(CO)C[C@]3(O)C(=O)C(C)=C[C@@H]23)[C@@H]2C(C)(C)[C@]12OC(=O)CCC |  | 0.33 | 6.2 |  |  |  |  |  | 383 | 2.04 |
| CC(C)CC(=O)OCC1(CO)OC(=O)/C(=C\CC(CC(C)C)CC(C)C)O1 (centres undefined) | 19.8 | 2.82 | 3460 | 1230 |  |  |  |  |  |  |
| CC(C)CC(CC=C1OC(CO)(COC(=O)C(C)(C)C)OC1=O)CC(C)C (centres undefined) | 6.41 |  |  |  |  |  |  |  |  |  |
